Activity calls are given as the source filed them. No cut-off for these calls is given here.

Tested on in one data set: not listed separately
Kind of data set: Toxicity in HASMC assessed as cell viability at 0.1 uM after 96 hrs by MTT assay relative to control. It counts as cell-based. The conditions noted are these: human, HASMC cells; read-out: Activity. In short, it runs like this: (§1)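 Serum-starved HASMCs (3000–3500 cells/well) received compound in complete SMC medium (2% FBS) with 1% DMSO at 0.1, 1, 5, 10 or 20 µM for 48 h. Fresh medium was then added and cells grew a further 48 h (96 h total). MTT 4–6 h at 37 °C, solubilized, A570 as % of medium-only control; 1% DMSO vehicle; triplicate; t-test versus vehicle.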
Regarding `CCCCCCNc1cccc(NCCCCCC)c1[N+](=O)[O-]`, the viability at 96 h, 0.1 µM amounted to 82.2%.
The same measure, in the same setting: the value for `CCCCCCCCNc1cccc(NCCCCCCCC)c1[N+](=O)[O-]` was 86.2%; that for `CCCCCCCCCNc1cccc(NCCCCCCCCC)c1[N+](=O)[O-]` was 82%; that for `CCCCCCCCCCNc1ccc([N+](=O)[O-])c(NCCCCCCCCCC)c1` was 89%.
The same measure, in the same setting: the same measure for `CCCCCCCCNc1ccc([N+](=O)[O-])c(NCCCCCCCC)c1`: 84.6%; for `CCCCCCCCCNc1ccc([N+](=O)[O-])c(NCCCCCCCCC)c1`: 87%.
Regarding `CCCCCCCNc1ccc([N+](=O)[O-])c(NCCCCCCC)c1`, the viability at 96 h, 0.1 µM amounted to 88.3%.
Consider `CCCCCCCCCCNc1cccc(NCCCCCCCCCC)c1[N+](=O)[O-]`, for which the viability at 96 h, 0.1 µM came out at 76.8%.
Regarding `CCCCCCCNc1cccc(NCCCCCCC)c1[N+](=O)[O-]`, the viability at 96 h, 0.1 µM came out at 81.6%.
The same measure, in the same setting: the value for `CCCCCCNc1ccc([N+](=O)[O-])c(NCCCCCC)c1` was 85.1%.

Tested on in another data set: not listed separately
Description: Toxicity in HASMC assessed as cell viability at 5 uM after 96 hrs by MTT assay relative to control. It counts as cell-based. The conditions noted are these: human, HASMC cells; read-out: Activity. The procedure, abridged:
as §1
(Tetrazolium assays rely on reduction of a dye to a coloured formazan, in cell work by metabolically active cells.)
Regarding `CCCCCCNc1cccc(NCCCCCC)c1[N+](=O)[O-]`, the viability at 96 h, 5 µM stood at 84%.
On to `CCCCCCCCNc1cccc(NCCCCCCCC)c1[N+](=O)[O-]`, for which the viability at 96 h, 5 µM came out at 82.9%.
In the case of `CCCCCCCCCNc1cccc(NCCCCCCCCC)c1[N+](=O)[O-]`, the viability at 96 h, 5 µM turned out to be 75%.
As to `CCCCCCCCCCNc1ccc([N+](=O)[O-])c(NCCCCCCCCCC)c1`, the viability at 96 h, 5 µM was 88%.
The same measure, in the same setting: the same measure for `CCCCCCCCNc1ccc([N+](=O)[O-])c(NCCCCCCCC)c1`: 87.2%.
Still for that read-out and setting: the same measure for `CCCCCCCCCNc1ccc([N+](=O)[O-])c(NCCCCCCCCC)c1`: 86%; for `CCCCCCCNc1ccc([N+](=O)[O-])c(NCCCCCCC)c1`: 87.6%.
The same measure, in the same setting: the value for `CCCCCCCCCCNc1cccc(NCCCCCCCCCC)c1[N+](=O)[O-]` was 70%.
With `CCCCCCCNc1cccc(NCCCCCCC)c1[N+](=O)[O-]`, the viability at 96 h, 5 µM is 82%.
With `CCCCCCNc1ccc([N+](=O)[O-])c(NCCCCCC)c1`, the viability at 96 h, 5 µM came out at 84%.

Tested on in another data set: not listed separately
Kind of data set: Toxicity in HASMC assessed as cell viability at 1 uM after 96 hrs by MTT assay relative to control. It counts as cell-based. Conditions: human, HASMC cells; read-out: Activity. The procedure, abridged: as §1
Take `CCCCCCNc1cccc(NCCCCCC)c1[N+](=O)[O-]`: the viability at 96 h, 1 µM was found to be 82%.
On the same count and under the same terms, the same measure for `CCCCCCCCNc1cccc(NCCCCCCCC)c1[N+](=O)[O-]`: 89.7%; for `CCCCCCCCCNc1cccc(NCCCCCCCCC)c1[N+](=O)[O-]`: 78%; for `CCCCCCCCCCNc1ccc([N+](=O)[O-])c(NCCCCCCCCCC)c1`: 87.4%.
Consider `CCCCCCCCNc1ccc([N+](=O)[O-])c(NCCCCCCCC)c1`, for which the viability at 96 h, 1 µM turned out to be 89.6%.
Take `CCCCCCCCCNc1ccc([N+](=O)[O-])c(NCCCCCCCCC)c1`: the viability at 96 h, 1 µM was 86.3%.
Still for that read-out and setting: the same measure for `CCCCCCCNc1ccc([N+](=O)[O-])c(NCCCCCCC)c1`: 87%.
Still for that read-out and setting: the value for `CCCCCCCCCCNc1cccc(NCCCCCCCCCC)c1[N+](=O)[O-]` was 75.5%; that for `CCCCCCCNc1cccc(NCCCCCCC)c1[N+](=O)[O-]` was 80%; that for `CCCCCCNc1ccc([N+](=O)[O-])c(NCCCCCC)c1` was 86.1%.

Tested on in a further data set: not listed separately
Description: Induction of nitric oxide release in phosphate buffered saline up to 20 days by Griess reagent test. It counts as physicochemical. More on the design: concentration or dose not given beside the values. The conditions noted are these: buffer, 480 h. In short, it runs like this:
(§2)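 Nitrosated compound was stirred in 1X PBS at 0.0125 M (0.0250 M NO) at room temperature. Aliquots were taken hourly to 12 h, every 4 h to 24 h, every 8 h to 48 h, then every 24 h. Aliquots were centrifuged and triplicate supernatants mixed with Griess reagent for 5 min. Absorbance at 550 nm was plotted against time.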
Background: Nitrite, measured by Griess reagent, commonly stands in for NO production.
`CCCCCCCCCN(N=O)c1cccc(N(CCCCCCCCC)N=O)c1[N+](=O)[O-]` had an Activity of 2.32%.

Another data set has as its system HASMC. Description: Induction of nitric oxide release in HASMC at 5 to 20 uM after 60 mins by DAF-FM DA assay. Conditions: Homo sapiens. It counts as functional, cell-based.
`CCCCCCCCCN(N=O)c1cccc(N(CCCCCCCCC)N=O)c1[N+](=O)[O-]`: the result was Active.

Tested on in another data set: not listed separately
Kind of data set: Half life of the compound. In kind it is physicochemical.
Details: not given
The procedure, abridged:
as §2
By half-life is commonly meant the time in which the quantity being followed falls by half. In the case of `CCCCCCCCCN(N=O)c1cccc(N(CCCCCCCCC)N=O)c1[N+](=O)[O-]`, the half-life was 80 h.

Tested on in another data set: not listed separately
Description: Nitrosation of the compound in glacial acetic acid/tetrahydrofuran after 24 to 48 hrs by IR spectroscopy analysis. In kind it is physicochemical.
Details: not given
Turning to `CCCCCCCCCN(N=O)c1cccc(N(CCCCCCCCC)N=O)c1[N+](=O)[O-]`, the Activity turned out to be 100%.

Tested on in the next data set: not listed separately
Description: Toxicity in HASMC assessed as cell viability at 10 uM after 96 hrs by MTT assay relative to control. In kind it is cell-based. The conditions noted are these: human, HASMC cells; read-out: Activity. The procedure, abridged:
as §1
On to `CCCCCCNc1cccc(NCCCCCC)c1[N+](=O)[O-]`, for which the viability at 96 h, 10 µM was determined as 81%.
Same read-out and setting: the same measure for `CCCCCCCCNc1cccc(NCCCCCCCC)c1[N+](=O)[O-]`: 83.2%; for `CCCCCCCCCNc1cccc(NCCCCCCCCC)c1[N+](=O)[O-]`: 73%.
Same read-out and setting: the value for `CCCCCCCCCCNc1ccc([N+](=O)[O-])c(NCCCCCCCCCC)c1` was 84%; that for `CCCCCCCCNc1ccc([N+](=O)[O-])c(NCCCCCCCC)c1` was 84%; that for `CCCCCCCCCNc1ccc([N+](=O)[O-])c(NCCCCCCCCC)c1` was 84.5%.
Same read-out and setting: the value for `CCCCCCCNc1ccc([N+](=O)[O-])c(NCCCCCCC)c1` was 86%; that for `CCCCCCCCCCNc1cccc(NCCCCCCCCCC)c1[N+](=O)[O-]` was 69%; that for `CCCCCCCNc1cccc(NCCCCCCC)c1[N+](=O)[O-]` was 81%.
Regarding `CCCCCCNc1ccc([N+](=O)[O-])c(NCCCCCC)c1`, the viability at 96 h, 10 µM was 85.9%.

Tested on in the next data set: not listed separately
Description: Toxicity in HASMC assessed as cell viability at 20 uM after 96 hrs by MTT assay relative to control. In kind it is cell-based. The conditions noted are these: human, HASMC cells; read-out: Activity. The procedure, abridged:
as §1
As to `CCCCCCNc1cccc(NCCCCCC)c1[N+](=O)[O-]`, the viability at 96 h, 20 µM was found to be 81%.
Same read-out and setting: the value for `CCCCCCCCNc1cccc(NCCCCCCCC)c1[N+](=O)[O-]` was 82.8%; that for `CCCCCCCCCNc1cccc(NCCCCCCCCC)c1[N+](=O)[O-]` was 68%.
The same measure, in the same setting: the value for `CCCCCCCCCCNc1ccc([N+](=O)[O-])c(NCCCCCCCCCC)c1` was 84%; that for `CCCCCCCCNc1ccc([N+](=O)[O-])c(NCCCCCCCC)c1` was 85.4%.
On the same count and under the same terms, the same measure for `CCCCCCCCCNc1ccc([N+](=O)[O-])c(NCCCCCCCCC)c1`: 86%; for `CCCCCCCNc1ccc([N+](=O)[O-])c(NCCCCCCC)c1`: 85.6%; for `CCCCCCCCCCNc1cccc(NCCCCCCCCCC)c1[N+](=O)[O-]`: 65%.
Regarding `CCCCCCCNc1cccc(NCCCCCCC)c1[N+](=O)[O-]`, the viability at 96 h, 20 µM stood at 80%.
For the molecule `CCCCCCNc1ccc([N+](=O)[O-])c(NCCCCCC)c1`, the viability at 96 h, 20 µM turned out to be 87%.

For a further data set, the system named is HASMC. Description: Toxicity in HASMC assessed as cell viability using calcein AM and ethidium homodimer-1 by LIVE/DEAD assay. The conditions noted are these: human. It counts as cell-based. In short, it runs like this: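 HASMCs in black plates were exposed for 96 h to compound at 0.1–20 µM in medium with 1% DMSO. Floating dead cells were pelleted, washed in PBS and returned to their wells. Cells were stained with Eth-1 (0.5 µM) and calcein AM (0.25 µM) for 45 min at room temperature, then read at ex/em 495/530 and 528/645 nm. Triplicate; t-test versus vehicle.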
As to `CCCCCCNc1cccc(NCCCCCC)c1[N+](=O)[O-]`, the Activity entry is given as “Non-toxic”.
Still for that read-out and setting: the same measure for `CCCCCCCCNc1cccc(NCCCCCCCC)c1[N+](=O)[O-]`: “Non-toxic”; for `CCCCCCCCCNc1cccc(NCCCCCCCCC)c1[N+](=O)[O-]`: “Toxic”.
Same read-out and setting: the same measure for `CCCCCCCCCCNc1ccc([N+](=O)[O-])c(NCCCCCCCCCC)c1`: “Non-toxic”; for `CCCCCCCCNc1ccc([N+](=O)[O-])c(NCCCCCCCC)c1`: “Non-toxic”; for `CCCCCCCCCNc1ccc([N+](=O)[O-])c(NCCCCCCCCC)c1`: “Non-toxic”.
As to `CCCCCCCNc1ccc([N+](=O)[O-])c(NCCCCCCC)c1`, the Activity result was “Non-toxic”.
As for `CCCCCCCCCCNc1cccc(NCCCCCCCCCC)c1[N+](=O)[O-]`, the Activity entry was “Toxic”.
As to `CCCCCCCNc1cccc(NCCCCCCC)c1[N+](=O)[O-]`, the Activity result is given as “Non-toxic”.
With `CCCCCCNc1ccc([N+](=O)[O-])c(NCCCCCC)c1`, the Activity result is on record as “Non-toxic”.
